Experiments:
[1] = Antitumor activity against mouse Gardner lymphosarcoma allografted in C3H mouse assessed as tumor growth inhibition at 0.10 mg/kg, ip administered daily for 8 to 10 days; type: functional; conditions: route intraperitoneal, read-out: TGI
Procedure, shortened: (§1)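 Gardner lymphosarcoma in C3H mice; sulfate salts unless noted, given ip daily for 8–10 days, treatment starting 8 days after tumor implantation. Tumor growth inhibition scored as –, 0–25%; +, 26–50%; ++, 51–75%; +++, 76–100%; T, lethal to ≥5 of 10 animals per group. Average of one or more tests.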

[2] = Antitumor activity against mouse Gardner lymphosarcoma allografted in C3H mouse assessed as tumor growth inhibition at 0.20 mg/kg, ip administered daily for 8 to 10 days; type: functional; conditions: route intraperitoneal, read-out: TGI; procedure, shortened: as §1
Mus musculus [3] = experiment: Toxicity in C3H mouse allografted with mouse Gardner lymphosarcoma assessed as lethality at 0.40 mg/kg, ip administered daily for 8 to 10 days; type: organism-based; set-up: dose 0.4 mg/kg, route intraperitoneal; conditions: in vivo, 0.4 mg/kg
Procedure, shortened: (§2)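 Tumor-bearing mice given sulfate salts ip daily for 8–10 days; values are the average of one or more tests. Toxic means lethal to ≥5 of 10 animals per group.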

CHO [4] = experiment: Mitotic arrest in CHO cells assessed as increase in cell accumulation at 0.02 ug/ml; type: functional, Cricetulus griseus
Procedure, shortened: (§3)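 Chinese hamster ovary cells in tissue culture, scored for mitotic arrest as increase in cells in mitotic arrest over control: +++, 40–50%; ++, 15–40%; +, 10–15%; ±, 7–10%; –, 3–7%. Cytotoxicity noted separately.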

CHO [5] = experiment: Mitotic arrest in CHO cells assessed as increase in cell accumulation at 0.002 ug/ml; type: functional, Cricetulus griseus; procedure, shortened: as §3
[6] = Antitumor activity against mouse Gardner lymphosarcoma allografted in C3H mouse assessed as tumor growth inhibition at 0.05 mg/kg, ip administered daily for 8 to 10 days; type: functional; conditions: route intraperitoneal, read-out: TGI; procedure, shortened: as §1
[7] = Antitumor activity against mouse Gardner lymphosarcoma allografted in C3H mouse assessed as tumor growth inhibition at 0.40 mg/kg, ip administered daily for 8 to 10 days; type: functional; conditions: route intraperitoneal, read-out: TGI; procedure, shortened: as §1
B16 [8] = experiment: Antitumor activity against mouse B16 cells allografted in C57BL/6 mouse assessed as prolongation of host survival at 0.60 mg/kg, ip administered on days 1,5 and 9; type: functional; conditions: route intraperitoneal
Procedure, shortened: (§4)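 B16 melanoma cells (10⁶ inoculum) implanted ip in C57BL/6 mice; groups of 10. Sulfate salts unless noted, given ip on days 1, 5 and 9. Single test. Survival prolongation is expressed as percent versus controls, with survivors counted on day 60. Toxic means deaths of ≥5 of 10 animals before the first control death.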

B16 [9] = experiment: Antitumor activity against mouse B16 cells allografted in C57BL/6 mouse assessed as prolongation of host survival at 0.90 mg/kg, ip administered on days 1,5 and 9; type: functional; conditions: route intraperitoneal; procedure, shortened: as §4
B16 [10] = experiment: Antitumor activity against mouse B16 cells allografted in C57BL/6 mouse assessed as prolongation of host survival at 1.20 mg/kg, ip administered on days 1,5 and 9; type: functional; conditions: route intraperitoneal; procedure, shortened: as §4
[11] = Antitumor activity against mouse Ridgway osteogenic sarcoma allografted in AKR mouse assessed as tumor growth inhibition at 0.20 mg/kg, ip administered daily for 8 to 10 days compound treatment commenced 8 days after tumor implantation; type: functional; conditions: route intraperitoneal, read-out: TGI
[12] = Antitumor activity against mouse Ridgway osteogenic sarcoma allografted in AKR mouse assessed as tumor growth inhibition at 0.40 mg/kg, ip administered daily for 8 to 10 days compound treatment commenced 8 days after tumor implantation; type: functional; conditions: route intraperitoneal, read-out: TGI
CHO [13] = experiment: Mitotic arrest in CHO cells assessed as increase in cell accumulation at 0.2 ug/ml; type: functional, Cricetulus griseus; procedure, shortened: as §3
Mus musculus [14] = experiment: Toxicity in AKR mouse allografted with mouse Ridgway osteogenic sarcoma assessed as lethality at 0.40 mg/kg, ip administered daily for 8 to 10 days compound treatment commenced 8 days after tumor implantation; type: organism-based; set-up: dose 0.4 mg/kg, route intraperitoneal; conditions: in vivo, 0.4 mg/kg; procedure, shortened: as §2

| SMILES | inhibition in vivo at 0.1 mg/kg [1] [%] | inhibition in vivo at 0.2 mg/kg [2] [%] | inhibition in vivo at 0.4 mg/kg [7] [%] | also measured |
| --- | --- | --- | --- | --- |
| C#CCNC(=O)[C@@]1(O)[C@H](O)[C@]2(CC)C=CCN3CC[C@@]4(c5cc([C@@]6(C(=O)OC)C[C@@H]7CN(CCc8c6[nH]c6ccccc86)C[C@](O)(CC)C7)c(OC)cc5N(C)[C@@H]14)[C@@H]32.O=S(=O)(O)O | 51 | 76 | – | Activity (Mus musculus [3]): Toxic |
| CC[C@]1(O)C[C@H]2CN(CCc3c([nH]c4ccccc34)[C@@](C(=O)OC)(c3cc4c(cc3OC)N(C)[C@H]3[C@@](O)(C(=O)OC)[C@H](O)[C@]5(CC)C=CCN6CC[C@]43[C@@H]65)C2)C1 | – | – | – | Activity (CHO [4]): 40%; Activity (CHO [5]): 3% |
| CC[C@]1(O)C[C@H]2CN(CCc3c([nH]c4ccccc34)[C@@](C(=O)OC)(c3cc4c(cc3OC)N(C)[C@H]3[C@@](O)(C(=O)NCCC#N)[C@H](O)[C@]5(CC)C=CCN6CC[C@]43[C@@H]65)C2)C1 | 0 | 76 | 76 | inhibition in vivo at 0.05 mg/kg [6]: 0% |
| CC[C@]1(O)C[C@H]2CN(CCc3c([nH]c4ccccc34)[C@@](C(=O)OC)(c3cc4c(cc3OC)N(C)[C@H]3[C@@](O)(C(=O)NCC=O)[C@H](O)[C@]5(CC)C=CCN6CC[C@]43[C@@H]65)C2)C1 | 26 | 76 | 76 | inhibition in vivo at 0.05 mg/kg [6]: 0% |
| CC[C@]1(O)C[C@H]2CN(CCc3c([nH]c4ccccc34)[C@@](C(=O)OC)(c3cc4c(cc3OC)N(C)[C@H]3[C@@](O)(C(=O)NCCc5ccc(O)c(O)c5)[C@H](O)[C@]5(CC)C=CCN6CC[C@]43[C@@H]65)C2)C1 | 0 | 0 | 26 | survival at 0.6 mg/kg (B16 [8]): 28%; survival at 0.9 mg/kg (B16 [9]): 128%; survival at 1.2 mg/kg (B16 [10]): 154% |
| CCCCCCNC(=O)[C@@]1(O)[C@H](O)[C@]2(CC)C=CCN3CC[C@@]4(c5cc([C@@]6(C(=O)OC)C[C@@H]7CN(CCc8c6[nH]c6ccccc86)C[C@](O)(CC)C7)c(OC)cc5N(C)[C@@H]14)[C@@H]32 | – | 26 | 0 | inhibition in vivo at 0.2 mg/kg [11]: 0%; inhibition in vivo at 0.4 mg/kg [12]: 0% |
| CC[C@]1(O)C[C@H]2CN(CCc3c([nH]c4ccccc34)[C@@](C(=O)OC)(c3cc4c(cc3OC)N(C)[C@H]3[C@@](O)(C(=O)NCC(O)CO)[C@H](O)[C@]5(CC)C=CCN6CC[C@]43[C@@H]65)C2)C1 (stereo partly specified) | – | 26 | 51 | inhibition in vivo at 0.2 mg/kg [11]: 26%; inhibition in vivo at 0.4 mg/kg [12]: 76% |
| CC[C@]1(O)C[C@H]2CN(CCc3c([nH]c4ccccc34)[C@@](C(=O)OC)(c3cc4c(cc3OC)N(C)[C@H]3[C@@](O)(C(=O)NCCC(=N)OC)[C@H](O)[C@]5(CC)C=CCN6CC[C@]43[C@@H]65)C2)C1 | 0 | 0 | 0 | inhibition in vivo at 0.05 mg/kg [6]: 0% |
| COc1cc2c(c(OC)c1OC)-c1ccc(OC)c(=O)cc1[C@@H](NC(C)=O)CC2 [COLCHICINE] | – | – | – | Activity (CHO [13]): 15%; Activity (CHO [4]): 3% |
| CC[C@]1(O)C[C@H]2CN(CCc3c([nH]c4ccccc34)[C@@](C(=O)OC)(c3cc4c(cc3OC)N(C)[C@H]3[C@@](O)(C(=O)NCCSC(c5ccccc5)(c5ccccc5)c5ccccc5)[C@H](O)[C@]5(CC)C=CCN6CC[C@]43[C@@H]65)C2)C1 | 0 | 0 | 0 | survival at 0.6 mg/kg (B16 [8]): 0%; survival at 0.9 mg/kg (B16 [9]): 1%; survival at 1.2 mg/kg (B16 [10]): 4% |
| CC[C@]1(O)C[C@H]2CN(CCc3c([nH]c4ccccc34)[C@@](C(=O)OC)(c3cc4c(cc3OC)N(C)[C@H]3[C@@](O)(C(=O)NCCSSCCNC(C)=O)[C@H](O)[C@]5(CC)C=CCN6CC[C@]43[C@@H]65)C2)C1 | 0 | 0 | 51 | survival at 0.6 mg/kg (B16 [8]): 93%; survival at 0.9 mg/kg (B16 [9]): 118%; survival at 1.2 mg/kg (B16 [10]): 127% |
| CC[C@]1(O)C[C@H]2CN(CCc3c([nH]c4ccccc34)[C@@](C(=O)OC)(c3cc4c(cc3OC)N(C)[C@H]3[C@@](O)(C(=O)N5CCCC5)[C@H](O)[C@]5(CC)C=CCN6CC[C@]43[C@@H]65)C2)C1.O=S(=O)(O)O | – | 0 | – | Activity (Mus musculus [3]): Toxic; inhibition in vivo at 0.2 mg/kg [11]: 51%; Activity (Mus musculus [14]): Toxic |
| CC[C@]1(O)C[C@H]2CN(CCc3c([nH]c4ccccc34)[C@@](C(=O)OC)(c3cc4c(cc3OC)N(C)[C@H]3[C@@](O)(C(=O)NCC(OC)OC)[C@H](O)[C@]5(CC)C=CCN6CC[C@]43[C@@H]65)C2)C1.O=S(=O)(O)O | 76 | 76 | – | inhibition in vivo at 0.05 mg/kg [6]: 0%; Activity (Mus musculus [3]): Toxic |
| C=CCNC(=O)[C@@]1(O)[C@H](O)[C@]2(CC)C=CCN3CC[C@@]4(c5cc([C@@]6(C(=O)OC)C[C@@H]7CN(CCc8c6[nH]c6ccccc86)C[C@](O)(CC)C7)c(OC)cc5N(C)[C@@H]14)[C@@H]32.O=S(=O)(O)O | 0 | 76 | – | Activity (Mus musculus [3]): Toxic |
| CCCCCCCCCCCCCCCCCC(=O)OCCNC(=O)[C@@]1(O)[C@H](O)[C@]2(CC)C=CCN3CC[C@@]4(c5cc([C@@]6(C(=O)OC)C[C@@H]7CN(CCc8c6[nH]c6ccccc86)C[C@](O)(CC)C7)c(OC)cc5N(C)[C@@H]14)[C@@H]32 | 0 | 51 | 76 | inhibition in vivo at 0.05 mg/kg [6]: 0% |
| CC[C@]1(O)C[C@H]2CN(CCc3c([nH]c4ccccc34)[C@@](C(=O)OC)(c3cc4c(cc3OC)N(C)[C@H]3[C@@](O)(C(=O)NCCc5ccc(O)cc5)[C@H](O)[C@]5(CC)C=CCN6CC[C@]43[C@@H]65)C2)C1 | 0 | 0 | 26 | survival at 0.6 mg/kg (B16 [8]): 125%; survival at 0.9 mg/kg (B16 [9]): 152%; survival at 1.2 mg/kg (B16 [10]): 190% |
| CC[C@]1(O)C[C@H]2CN(CCc3c([nH]c4ccccc34)[C@@](C(=O)OC)(c3cc4c(cc3OC)N(C)[C@H]3[C@@](O)(C(=O)NC5CCCCC5)[C@H](O)[C@]5(CC)C=CCN6CC[C@]43[C@@H]65)C2)C1 | – | 0 | 26 | inhibition in vivo at 0.2 mg/kg [11]: 26%; inhibition in vivo at 0.4 mg/kg [12]: 51% |
| CC[C@]1(O)C[C@H]2CN(CCc3c([nH]c4ccccc34)[C@@](C(=O)OC)(c3cc4c(cc3OC)N(C)[C@H]3[C@@](O)(C(=O)NCCSC(c5ccc(OC)cc5)(c5ccc(OC)cc5)c5ccc(OC)cc5)[C@H](O)[C@]5(CC)C=CCN6CC[C@]43[C@@H]65)C2)C1 | 0 | 0 | 0 | survival at 0.6 mg/kg (B16 [8]): 16%; survival at 0.9 mg/kg (B16 [9]): 28%; survival at 1.2 mg/kg (B16 [10]): 35% |

Reference: ChEMBL document CHEMBL3227917, “Structure-activity relationships of dimeric Catharanthus alkaloids. 2. Experimental antitumor activities of N-substituted deacetylvinblastine amide (vindesine) sulfates” (J Med Chem, 1979)
